According to ChEMBL document CHEMBL3421533, “The Discovery of Orally Bioavailable Tyrosine Threonine Kinase (TTK) Inhibitors: 3-(4-(heterocyclyl)phenyl)-1H-indazole-5-carboxamides as Anticancer Agents” (J Med Chem, 2015):

Tests used:
[1] = AUCinfinity in athymic CD1 nude mouse at 10 mg/kg, po by LC-MS/MS analysis; type: ADME, organism-based, Plasma; parameters: time infinity, dose 10 mg/kg, route oral; conditions: athymic CD1 nude, plasma
MDA-MB-468 = experiment: Cytotoxicity against human MDA-MB-468 cells after 5 days by sulforhodamine B assay; type: functional
In short: (§1)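 Cancer lines were seeded at 800–6000 cells per well according to growth rate, 24 h before compound overlay. After culture, cells were fixed in situ and stained with sulforhodamine B. GI50 values were derived by curve fitting.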

[2] = Half life in mouse liver microsomes at 1 uM by LC-MS analysis; type: ADME; conditions: liver microsomes
[3] = Cmax in athymic CD1 nude mouse at 10 mg/kg, po by LC-MS/MS analysis; type: ADME, organism-based; parameters: dose 10 mg/kg, route oral; conditions: athymic CD1 nude, in vivo
[4] = biological target: Aurora kinase B/Inner centromere protein (Homo sapiens, UniProt Q96GD4); experiment: Inhibition of AURKB/INCENP (unknown origin) preincubated for 15 mins prior to ATP addition by FRET-based homogenous assay; type: protein-complex assay
In short: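 The enzyme was AURKB/INCENP in a FRET-based homogeneous assay run to kit specifications, with ATP at 128 μM. […] Each IC50 came from a single determination, reported with its standard fitting error.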

[5] = biological target: T1, Dual specificity protein kinase TTK (Homo sapiens, UniProt P33981); experiment: Inhibition of amino terminal GST-fused full length human TTK using His6-SUMO-TTK-N as substrate preincubated for 15 mins prior to ATP addition by indirect ELISA detection system
T1 sequence (P33981 whole entry): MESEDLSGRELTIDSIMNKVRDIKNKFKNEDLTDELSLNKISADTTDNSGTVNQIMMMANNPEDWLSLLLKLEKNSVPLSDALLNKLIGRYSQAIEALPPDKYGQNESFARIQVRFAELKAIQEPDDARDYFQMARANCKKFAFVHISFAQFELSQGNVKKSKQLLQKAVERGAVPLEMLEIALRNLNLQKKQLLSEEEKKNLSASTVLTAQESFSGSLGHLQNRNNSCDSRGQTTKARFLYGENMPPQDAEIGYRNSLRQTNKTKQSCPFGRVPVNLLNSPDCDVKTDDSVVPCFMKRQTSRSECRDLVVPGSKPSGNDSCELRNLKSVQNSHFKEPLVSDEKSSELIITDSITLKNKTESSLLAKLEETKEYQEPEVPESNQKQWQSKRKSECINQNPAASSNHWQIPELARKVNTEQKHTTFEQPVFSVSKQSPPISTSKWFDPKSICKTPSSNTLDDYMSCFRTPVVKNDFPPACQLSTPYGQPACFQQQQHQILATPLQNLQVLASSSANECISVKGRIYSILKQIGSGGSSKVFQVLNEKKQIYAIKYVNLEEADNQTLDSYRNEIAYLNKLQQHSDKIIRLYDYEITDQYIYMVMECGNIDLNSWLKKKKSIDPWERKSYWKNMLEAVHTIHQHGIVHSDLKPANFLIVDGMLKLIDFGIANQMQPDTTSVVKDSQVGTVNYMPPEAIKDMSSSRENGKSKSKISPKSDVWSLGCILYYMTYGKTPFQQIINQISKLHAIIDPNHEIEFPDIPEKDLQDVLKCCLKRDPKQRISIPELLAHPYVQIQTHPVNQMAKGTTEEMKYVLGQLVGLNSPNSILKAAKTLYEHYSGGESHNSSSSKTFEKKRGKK

Homo sapiens = species on record: Homo sapiens; experiment: Selectivity ratio of IC50 for AURKB/INCENP (unknown origin) to IC50 for amino terminal GST-fused full length human TTK
[6] = Cytotoxicity against human HCT116 cells after 5 days by sulforhodamine B assay; type: functional, HCT-116; in short: as §1
[7] = Cytotoxicity against human OVCAR3 cells after 5 days by sulforhodamine B assay; type: functional, OVCAR-3
[8] = Half life in rat liver microsomes at 1 uM by LC-MS analysis; type: ADME; conditions: liver microsomes
Cytochrome P450 3A4 = Cytochrome P450 3A4 (Homo sapiens, UniProt P08684); experiment: Inhibition of human CYP3A4 using BFC as substrate preincubated for 10 mins followed by enzyme/substrate addition measured after 30 mins by fluorescence assay; type: ADME
[9] = Homo sapiens, MDA-MB-468, 120 h

Sequence of Aurora kinase B/Inner centromere protein (Q96GD4 whole entry): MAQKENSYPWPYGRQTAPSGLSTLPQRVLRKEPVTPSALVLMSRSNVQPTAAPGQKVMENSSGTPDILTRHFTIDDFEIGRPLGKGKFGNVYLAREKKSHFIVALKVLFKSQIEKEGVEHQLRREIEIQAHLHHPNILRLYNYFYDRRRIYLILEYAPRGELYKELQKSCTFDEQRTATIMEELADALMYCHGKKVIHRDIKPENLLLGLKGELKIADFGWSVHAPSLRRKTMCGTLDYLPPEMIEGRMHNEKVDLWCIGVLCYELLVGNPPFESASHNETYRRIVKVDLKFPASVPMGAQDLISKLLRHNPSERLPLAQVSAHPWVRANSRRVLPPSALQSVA
Sequence of Aurora kinase B/Inner centromere protein (Q9NQS7 whole entry, further chain): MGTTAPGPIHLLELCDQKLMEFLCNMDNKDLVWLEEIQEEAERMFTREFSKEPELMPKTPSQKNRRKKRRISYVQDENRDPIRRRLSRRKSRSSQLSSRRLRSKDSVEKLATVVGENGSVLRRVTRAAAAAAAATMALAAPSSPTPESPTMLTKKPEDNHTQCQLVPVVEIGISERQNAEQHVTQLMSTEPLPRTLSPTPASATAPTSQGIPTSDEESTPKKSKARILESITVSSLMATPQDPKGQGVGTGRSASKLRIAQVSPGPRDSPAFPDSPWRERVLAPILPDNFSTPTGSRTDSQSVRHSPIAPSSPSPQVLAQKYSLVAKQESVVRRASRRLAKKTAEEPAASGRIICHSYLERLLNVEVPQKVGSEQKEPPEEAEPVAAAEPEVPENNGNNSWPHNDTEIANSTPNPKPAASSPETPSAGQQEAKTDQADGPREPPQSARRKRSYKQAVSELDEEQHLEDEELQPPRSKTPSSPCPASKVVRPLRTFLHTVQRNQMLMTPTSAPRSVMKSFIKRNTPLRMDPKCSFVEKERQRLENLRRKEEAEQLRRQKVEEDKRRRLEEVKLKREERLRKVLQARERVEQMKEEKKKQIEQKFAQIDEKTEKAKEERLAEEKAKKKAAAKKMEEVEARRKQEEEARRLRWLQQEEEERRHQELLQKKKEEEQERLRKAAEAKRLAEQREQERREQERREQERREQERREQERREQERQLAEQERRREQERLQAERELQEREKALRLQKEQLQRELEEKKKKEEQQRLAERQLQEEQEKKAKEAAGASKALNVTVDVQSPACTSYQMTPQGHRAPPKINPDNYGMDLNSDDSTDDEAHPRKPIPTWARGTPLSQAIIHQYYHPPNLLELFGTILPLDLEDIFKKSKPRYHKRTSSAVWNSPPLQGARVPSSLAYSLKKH
Sequence of Cytochrome P450 3A4 (P08684 whole entry): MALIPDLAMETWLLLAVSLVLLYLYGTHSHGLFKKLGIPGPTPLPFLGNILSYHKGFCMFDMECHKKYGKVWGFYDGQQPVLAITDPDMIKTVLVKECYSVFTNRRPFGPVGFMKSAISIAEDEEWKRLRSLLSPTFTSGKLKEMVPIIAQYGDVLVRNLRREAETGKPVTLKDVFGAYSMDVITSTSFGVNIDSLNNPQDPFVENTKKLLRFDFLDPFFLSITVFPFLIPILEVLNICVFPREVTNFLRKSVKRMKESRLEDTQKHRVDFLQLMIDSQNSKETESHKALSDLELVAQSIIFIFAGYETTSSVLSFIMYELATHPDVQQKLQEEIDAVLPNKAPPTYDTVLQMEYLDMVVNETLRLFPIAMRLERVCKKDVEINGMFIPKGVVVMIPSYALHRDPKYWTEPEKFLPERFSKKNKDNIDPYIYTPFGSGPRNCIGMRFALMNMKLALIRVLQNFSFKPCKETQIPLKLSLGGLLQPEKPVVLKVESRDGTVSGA

| SMILES | GI50 (MDA-MB-468; [9]) [nM] | half-life at 1 µM [2] [min] | IC50 [4] [nM] | IC50 [5] [nM] | GI50 ([6]; Homo sapiens, HCT-116, 120 h) [nM] | GI50 ([7]; Homo sapiens, OVCAR-3, 120 h) [nM] | IC50 (Cytochrome P450 3A4) [nM] | further results |
| --- | --- | --- | --- | --- | --- | --- | --- | --- |
| CC(C)[C@H](NC(=O)c1ccc2[nH]nc(-c3ccc(N4[C@H]5CC[C@H]4CC(O)C5)cc3)c2c1)c1ccccc1Cl (stereo not given in full) | 21 | 34 | > 6300 | 6 | 9 | 7 |  | AUC(0-inf) [1]: 620 ng·h/mL; Cmax [3]: 330 ng/mL; Ratio IC50 (Homo sapiens): > 100; half-life at 1 µM [8]: > 60 min |
| O=C(N[C@@H](c1ccccn1)C1CCCC1)c1ccc2[nH]nc(-c3ccc(N4C5CCC4COC5)cc3)c2c1 |  |  | 1400 |  |  |  | 360 |  |
| CN1[C@@H]2CC[C@H]1C[C@@H](Oc1ccc(-c3n[nH]c4ccc(C(=O)NC(c5ccccc5)C5CC5)cc34)cc1)C2 (mixture of isomers) | 130 |  | 93 | 2.8 | 30 |  | 2400 |  |
| CC[C@@H](NC(=O)c1ccc2[nH]nc(-c3ccc(OC4CCN(C)CC4)cc3)c2c1)c1ccccc1Cl |  |  | 38 |  |  |  |  |  |
| CC(C)C[C@@H](NC(=O)c1ccc2[nH]nc(-c3ccc(N4[C@H]5CC[C@H]4CC(O)C5)cc3)c2c1)c1ccccn1 (stereo not given in full) | 26 | > 60 | 1600 | 2.7 | 5 | 82 |  | half-life at 1 µM [8]: 25 min |
| CN1CCC(Oc2ccc(-c3n[nH]c4ccc(NC(=O)C(c5ccccn5)C5CCCC5)cc34)cc2)CC1 (racemic) |  |  | 71 |  |  |  |  |  |
| O=C(N[C@@H](c1ccccc1F)C1CC1)c1ccc2[nH]nc(-c3ccc(N4C5CCC4COC5)cc3)c2c1 |  |  | 980 |  |  |  | 240 |  |
| O=C(N[C@@H](c1ccccn1)C1CC1)c1ccc2[nH]nc(-c3ccc(N4[C@H]5CC[C@H]4CC(O)C5)cc3)c2c1 (stereo in doubt; 87) |  |  | 1700 | 2.7 |  |  | 1400 | GI50 (MDA-MB-468): 210 nM; GI50 [6]: 48 nM; GI50 [7]: 310 nM |
| O=C(N[C@@H](c1ccccn1)C1CCCC1)c1ccc2[nH]nc(-c3ccc(N4[C@H]5CC[C@H]4CC(O)C5)cc3)c2c1 (stereo not given in full) | 30 | > 60 | 1800 | 4.1 | 15 | 90 | 230 | Ratio IC50 (Homo sapiens): > 100; half-life at 1 µM [8]: 22 min |
| CC(C)C[C@H](NC(=O)c1ccc2[nH]nc(-c3ccc(N4[C@H]5CC[C@H]4CC(O)C5)cc3)c2c1)c1ccccn1 (stereo not given in full) | 17 | > 60 | 1500 | 1.7 | 2 | 140 |  | half-life at 1 µM [8]: 48 min |
| O=C(N[C@H](c1ccccc1)C1CC1)c1ccc2[nH]nc(-c3ccc(N4[C@H]5CC[C@H]4CC(O)C5)cc3)c2c1 (stereo not given in full) | 70 | 47 | 1100 | 2.8 | 22 | 120 |  | AUC(0-inf) [1]: 670 ng·h/mL; Cmax [3]: 480 ng/mL; Ratio IC50 (Homo sapiens): > 100; half-life at 1 µM [8]: 35 min |
| CN1CCC(Oc2ccc(-c3n[nH]c4ccc(C(=O)NC(c5ccccn5)C5CCCC5)cc34)cc2)CC1 (racemic) |  |  | 180 |  |  |  |  |  |
| CC(C)[C@H](NC(=O)c1ccc2[nH]nc(-c3ccc(N4C5CCC4COC5)cc3)c2c1)c1ccccc1Cl |  |  | 1900 |  |  |  | 60 |  |
| O=C(N[C@H](c1ccccn1)C1CCCC1)c1ccc2[nH]nc(-c3ccc(N4[C@H]5CC[C@H]4CC(O)C5)cc3)c2c1 (stereo in doubt; 88) |  |  |  |  |  |  |  | Ratio IC50 (Homo sapiens): > 100 |
| O=C(NCC1(N2CCOCC2)CCCCC1)c1ccc2[nH]nc(-c3ccc(N4CCC(O)CC4)cc3)c2c1 | 210 |  |  | 230 | 48 |  |  |  |
| NS(=O)(=O)c1cccc(-c2n[nH]c3ccc(C(=O)NC(c4ccccc4)C4CC4)cc23)c1 (stereo not given) |  |  | 5000 |  |  |  |  |  |
| O=C(N[C@@H](c1ncccn1)C1CCCC1)c1ccc2[nH]nc(-c3ccc(N4[C@H]5CC[C@H]4CC(O)C5)cc3)c2c1 (stereo not given in full) | 150 | > 60 | 850 | 3.9 | 20 | 160 |  |  |

| SMILES | GI50 (MDA-MB-468; [9]) [nM] | half-life at 1 µM [2] [min] | IC50 [4] [nM] | IC50 [5] [nM] | GI50 ([6]; Homo sapiens, HCT-116, 120 h) [nM] | GI50 ([7]; Homo sapiens, OVCAR-3, 120 h) [nM] | IC50 (Cytochrome P450 3A4) [nM] | further results |
| --- | --- | --- | --- | --- | --- | --- | --- | --- |
| CC(C)C[C@H](NC(=O)c1ccc2[nH]nc(-c3ccc(N4[C@H]5CCC[C@H]4CC(O)C5)cc3)c2c1)c1ccccn1 (stereo not given in full) | 450 |  | 980 | 14 | 150 | 730 |  | Ratio IC50 (Homo sapiens): > 100 |
| O=C(NC(c1ccccc1)C1CC1)c1ccc2[nH]nc(-c3cccc(N4CCOCC4)c3)c2c1 (racemic) | 7800 |  |  | 340 | 5600 |  |  |  |
| O=CN1CCC(Oc2ccc(-c3n[nH]c4ccc(C(=O)NC(c5ccccc5)C5CC5)cc34)cc2)CC1 (racemic) | 360 |  |  | 16 | 130 |  | 1500 |  |
| O=C(NCC1(N2CCOCC2)CCCCC1)c1ccc2[nH]nc(-c3ccc(N4C5CCC4COC5)cc3)c2c1 | 25 | 2.7 | 800 | 1.1 | 1 | 17 |  | half-life at 1 µM [8]: 9.6 min |
| O=C(N[C@H](c1ccccc1F)C1CC1)c1ccc2[nH]nc(-c3ccc(N4C5CCC4COC5)cc3)c2c1 |  |  | 470 |  |  |  |  |  |
| CC(C)C[C@H](NC(=O)c1ccc2[nH]nc(-c3ccc(N4[C@H]5COC[C@H]4CC(O)C5)cc3)c2c1)c1ccccn1 (mixture of isomers) |  |  | 230 |  |  |  |  |  |
| CN1CCN(c2ccc(-c3n[nH]c4ccc(NC(=O)C(c5ccsc5)N5CCCC5)cc34)cc2S(C)(=O)=O)CC1 (racemic) | 900 |  |  | 18 | 280 |  |  |  |
| O=C(NCC1(N2CCOCC2)CCCCC1)c1ccc2[nH]nc(-c3ccc(N4CC5CCC(C4)O5)cc3)c2c1 | 650 |  |  | 18 | 150 | 690 |  |  |
| CN1[C@@H]2CC[C@H]1C[C@H](Oc1ccc(-c3n[nH]c4ccc(C(=O)NC(c5ccccc5)C5CC5)cc34)cc1)C2 (mixture of isomers) | 160 |  |  | 7.3 | 33 |  |  |  |
| CN1CCC(Oc2ccc(-c3n[nH]c4ccc(C(=O)NC(c5ccccc5)C5CC5)cc34)cc2)CC1 (racemic) |  |  | 57 |  |  |  |  |  |
| O=C(N[C@H](c1ccccn1)C1CC1)c1ccc2[nH]nc(-c3ccc(N4[C@H]5CC[C@H]4CC(O)C5)cc3)c2c1 (stereo in doubt; 74) |  | > 60 | 530 | 1.2 | 18 |  | 2100 | AUC(0-inf) [1]: 1600 ng·h/mL; GI50 (MDA-MB-468): 16 nM; Cmax [3]: 1600 ng/mL; GI50 [7]: 20 nM; half-life at 1 µM [8]: > 60 min |
| O=C(N[C@H](c1ccccn1)C1CCCC1)c1ccc2[nH]nc(-c3ccc(N4[C@H]5CC[C@H]4CC(O)C5)cc3)c2c1 (stereo in doubt; 76) |  |  |  |  |  |  |  | Ratio IC50 (Homo sapiens): > 100 |
| O=C(N[C@@H](c1ccccn1)C1CCCC1)c1ccc2[nH]nc(-c3ccc(N4[C@H]5COC[C@H]4CC(O)C5)cc3)c2c1 (stereo not given in full) | 140 | 60 | 740 | 2.2 | 15 | 160 | 330 | Ratio IC50 (Homo sapiens): > 100; half-life at 1 µM [8]: 33 min |
| O=CN1CCC(Oc2ccc(-c3n[nH]c4ccc(C(=O)NC(c5ccccn5)C5CC5)cc34)cc2)CC1 (racemic) | 260 |  | 95 | 9.4 | 35 |  | 1500 |  |
| O=C(N[C@H](c1ccccn1)C1CC1)c1ccc2[nH]nc(-c3ccc(N4C5CCC4COC5)cc3)c2c1 | 15 | > 60 | 360 | 1.4 | 2 | 18 |  | half-life at 1 µM [8]: > 60 min |
| O=C(N[C@H](c1ccccn1)C1CCCC1)c1ccc2[nH]nc(-c3ccc(N4C5CCCC4COC5)cc3)c2c1 | 180 | 50 | 2800 | 8.3 | 25 | 200 |  |  |
